In ChEMBL document CHEMBL1155043, “Complexation of the anti-Trypanosoma cruzi drug benznidazole improves solubility and efficacy” (J Med Chem, 2008):
≈ marks a conversion by molar mass, not a printed value. Calls of active or inactive are those of the source. No cut-off for these calls is given here.

Columns and labels:
[1] = system: Trypanosoma cruzi; assay: Antiproliferative activity against Trypanosoma cruzi Y epimastigotes assessed as number of motile forms at 0.5 mM after 4 hrs by hemocytometer; assay type: functional; settings: read-out: GI
Outline: (§1)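 Y strain epimastigotes grown in Schneider's medium with 20% fetal calf serum, taken in exponential phase, PBS-washed, resuspended to 2.0 × 10^6/mL. Plated in triplicate with compound diluted in PBS, incubated at 37 °C, 5% CO2. Motile forms counted by hemocytometer; % growth inhibition = {1 - [(LDt - LDt0)/(LCt - LCt0)]} × 100 against untreated wells.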

[2] = system: Trypanosoma cruzi; assay: Antitrypanosomal activity against bloodstream trypomastigote of Trypanosoma cruzi Y assessed as number of motile forms after 1 hr by hemocytometer; assay type: functional, organism-based
Outline: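 Bloodstream trypomastigotes (Y strain) taken from mice at peak parasitemia, resuspended to 1.0 × 10^6/mL. Triplicate wells with compound in PBS at 0.1, 0.25, 0.5 and 1.0 mM, 37 °C, 5% CO2, 1 h. Motile forms counted by hemocytometer; % trypanocidal activity = [1 - (LDt/LCt)] × 100 against untreated wells.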

[3] = system: Trypanosoma cruzi; assay: Antiproliferative activity against Trypanosoma cruzi Y epimastigotes assessed as number of motile forms at 0.1 mM after 1 hr by hemocytometer; assay type: functional; settings: read-out: GI; outline: as §1
[4] = system: Trypanosoma cruzi; assay: Antitrypanosomal activity against Trypanosoma cruzi Y infected in Swiss mouse assessed as survivality at 385 umol/kg, po after 15 consecutive days; assay type: functional
Outline: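 Female Swiss mice, 5-6 weeks old, infected intraperitoneally with 1.0 × 10^3 Y-strain bloodstream trypomastigotes from an infected mouse. Oral dosing once daily in PBS for 15 consecutive days. Groups of six; untreated or PBS-only infected controls. Parasitemia counted as motile trypomastigotes in 5 µL tail blood, and survival of the treated animals recorded.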

[5] = system: Trypanosoma cruzi; assay: Antitrypanosomal activity against Trypanosoma cruzi Y epimastigotes assessed as number of motile forms after 24 hrs by hemocytometer; assay type: functional, organism-based
Outline: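 Y strain epimastigotes in Schneider's medium with 20% FCS, exponential phase, PBS-washed, 2.0 × 10^6/mL. Triplicate wells with compound in PBS at 0.1, 0.25, 0.5 and 1.0 mM, 37 °C, 5% CO2, 24 h. Motile forms counted by hemocytometer; IC50 taken as 50% antiproliferative activity. Mean ± SEM, n = 3.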

[6] = system: Trypanosoma cruzi; assay: Antiproliferative activity against Trypanosoma cruzi Y epimastigotes assessed as number of motile forms at 0.1 mM after 4 hrs by hemocytometer; assay type: functional; settings: read-out: GI; outline: as §1
[7] = system: Trypanosoma cruzi; assay: Antitrypanosomal activity against Trypanosoma cruzi Y infected in Swiss mouse assessed as survivality at 100 nmol/kg, ip after 15 consecutive days; assay type: functional, organism-based
Outline: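 Female Swiss mice, 5-6 weeks old, groups of six, infected ip with 1.0 × 10^3 Y strain bloodstream trypomastigotes. Treated ip in 100 µL PBS daily for 15 consecutive days. Controls were untreated or PBS-only infected mice. Survival followed up to 120 days.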

[8] = Aqueous solubility at pH 6.5; assay type: physicochemical
Outline: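 Solubility measured in a bio-relevant medium simulating fasted proximal small intestine: 3 mM sodium taurocholate, 0.75 mM lecithin, KH2PO4, KCl, pH 6.5, 37 °C. Excess compound stirred 24 h in 5 mL, filtered through 0.45 µm, diluted, and quantified by UV-vis at 323 nm (ε = 4.5 × 10^3 M-1 cm-1), in triplicate.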

[9] = system: V79; assay: Cytotoxicity against chinese hamster V79 cells; assay type: cell-based; settings: Cricetulus griseus
[10] = system: Trypanosoma cruzi; assay: Antitrypanosomal activity against Trypanosoma cruzi Y infected in Swiss mouse assessed as decrease in parasitemia at 385 umol/kg, po after 15 consecutive days; assay type: functional, organism-based
[11] = system: Trypanosoma cruzi; assay: Antiproliferative activity against Trypanosoma cruzi Y epimastigotes assessed as number of motile forms at 1 mM after 1 hr by hemocytometer; assay type: functional; settings: read-out: GI; outline: as §1
[12] = system: Trypanosoma cruzi; assay: Antiproliferative activity against Trypanosoma cruzi Y epimastigotes assessed as number of motile forms at 0.5 mM after 1 hr by hemocytometer; assay type: functional; settings: read-out: GI; outline: as §1
[13] = system: Trypanosoma cruzi; assay: Antiproliferative activity against Trypanosoma cruzi Y epimastigotes assessed as number of motile forms at 0.5 mM after 24 hrs by hemocytometer; assay type: functional; settings: read-out: GI; outline: as §1
[14] = system: Trypanosoma cruzi; assay: Antiproliferative activity against Trypanosoma cruzi Y epimastigotes assessed as number of motile forms at 1 mM after 4 hrs by hemocytometer; assay type: functional; settings: read-out: GI; outline: as §1
[15] = system: Trypanosoma cruzi; assay: Antitrypanosomal activity against Trypanosoma cruzi Y infected in Swiss mouse assessed as survivality at 385 umol/kg, po for 1 day after 15 days; assay type: functional
Outline: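 Female Swiss mice, 5-6 weeks old, infected intraperitoneally with 1.0 × 10^3 Y-strain bloodstream trypomastigotes. A single oral dose in PBS was given only on the first day after infection. Groups of six, with infected controls. Survival was followed, and parasitemia was counted as motile trypomastigotes in 5 µL tail blood.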

[16] = system: Trypanosoma cruzi; assay: Antiproliferative activity against Trypanosoma cruzi Y epimastigotes assessed as number of motile forms at 1 mM after 24 hrs by hemocytometer; assay type: functional; settings: read-out: GI; outline: as §1
[17] = system: Trypanosoma cruzi; assay: Antiproliferative activity against Trypanosoma cruzi Y epimastigotes assessed as number of motile forms at 0.1 mM after 24 hrs by hemocytometer; assay type: functional; settings: read-out: GI; outline: as §1

SMILES: O=C(Cn1ccnc1[N+](=O)[O-])NCc1ccccc1 [BENZNIDAZOLE]
- inhibition of growth at 500 µM [1]: 15%
- IC50 [2]: > 1000 µM
- inhibition of growth at 100 µM [3]: 0%
- survival at 385 µmol/kg [4]: 100%
- IC50 [5]: > 1000 µM
- inhibition of growth at 100 µM [6]: 11%
- Activity [7]: inactive
- solubility [8]: 400 µg/mL (≈ 1540 µM)
- IC50 [9]: 2000 µM
- Activity [10]: Active
- inhibition of growth at 1000 µM [11]: 7%
- inhibition of growth at 500 µM [12]: 0%
- inhibition of growth at 500 µM [13]: 26%
- inhibition of growth at 1000 µM [14]: 24%
- survival at 385 µmol/kg [15]: 20%
- inhibition of growth at 1000 µM [16]: 31%
- inhibition of growth at 100 µM [17]: 15%
